# Experimental data from BindingDB's records for doi:10.1016/j.bmcl.2013.01.031 (Birla Institute of Technology, 2013).
# pIC50: −log10 of the molar value.
# Target: O-acetylserine sulfhydrylase (Mycobacterium tuberculosis (strain ATCC 25618 / H37Rv), UniProt P9WP55)
# Experiment: Inhibition of Mycobacterium tuberculosis CysK1 using O-acetyl-L-serine as substrate assessed as L-cycteine formation after 5 mins by spectrophotometric analysis
# Summary of the method: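 Dose–response: serial 1:3 dilutions prepared in 50% DMSO (final DMSO 5%). Final mix was 100 mM MOPS pH 7.0, 2 mM O-acetyl-L-serine, […] CysK1, preincubated 5 min at room temperature. The reaction was started with sodium sulphide (final 1 mM). Aliquots taken at time intervals were assayed for L-cysteine by acid-ninhydrin. Specific activity vs concentration was fitted to a sigmoid for IC50.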
row,Compound,pIC50
1,O=C1Nc2c(c(=O)nc3sc([N+](=O)[O-])cn23)C(c2ccccc2C(F)(F)F)N1 (configuration not stated),4.75
2,Cc1ccccc1C1NC(=S)Nc2c1c(=O)nc1sc([N+](=O)[O-])cn21 (configuration not stated),4.75
